Laboratory results as given in ChEMBL document CHEMBL2093137, “WHO-TDR NTD Screening”.
Values after ≈ are worked out from the molar mass of the structure shown.

Experiments:
Onchocerca ochengi = assay: WHO-TDR: Onchocerciasis; assay type: functional; design: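 at 12.5 µM on microfilariae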
Procedure, shortened: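 Onchocerca ochengi or Onchocerca lienalis, animal pathogens used as surrogates for the human parasite, were screened as whole microfilariae against a 10,000-compound diverse library from Life Chemicals. The reported measures of activity are percent inhibition and IC50.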

Trypanosoma cruzi = assay: WHO-TDR: Chagas disease; assay type: functional, organism-based, Homo sapiens; settings: MRC5
Procedure, shortened: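 A diverse library of 10,000 compounds from Life Chemicals, filtered for drug-likeness and reactive groups, was screened against intracellular amastigotes of Trypanosoma cruzi Tulahuen CL2 beta-galactosidase strain. The parasites were grown in MRC-5SV2 human lung fibroblast host cells, and a reference drug served as positive control under previously published standard procedures. Antiparasitic potency is given as IC50.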

Brugia malayi = assay: WHO-TDR: Lymphatic Filariasis; assay type: functional; design: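 tested at 10 µM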
Procedure, shortened: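 Percent inhibition and IC50 describe activity against Brugia malayi microfilariae in a whole-organism screen. The screen used previously published standard procedures with reference drugs as positive controls. Compounds came from a diverse Life Chemicals library of 10,000, filtered for drug-likeness and reactive groups.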

Schistosoma mansoni = assay: WHO-TDR: Schistosomiasis; assay type: functional; design: concentration or dose not given beside the values
Procedure, shortened: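 Larval and/or adult Schistosoma mansoni (Puerto Rican strain) were tested whole against 10,000 diverse compounds from Life Chemicals. The procedure was a previously published standard one, using a reference drug as positive control. Results are expressed as percent inhibition and IC50.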

Plasmodium falciparum K1 = assay: WHO-TDR: Malaria; assay type: functional, organism-based, Homo sapiens; settings: Erythrocyte
Procedure, shortened: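 Whole-organism screen of a 10,000-compound diverse library from Life Chemicals, filtered for drug-likeness and reactive groups, against intra-erythrocytic Plasmodium falciparum K1 strain in human red blood cells. The assay followed previously published standard procedures, with a reference drug as positive control. Antiplasmodial potency is reported as IC50.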

[1] = WHO-TDR: Cytotoxicity; assay type: toxicity, cell-based; settings: human, MRC5 cells
[2] = test system: Trypanosoma brucei brucei; assay: WHO-TDR: Human African Trypanosomiasis (HAT); assay type: functional, organism-based; settings: Squib-427
Procedure, shortened: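 Whole-organism screen of a 10,000-compound diverse library from Life Chemicals, filtered for drug-likeness and reactive groups, against bloodstream forms of Trypanosoma brucei Squib 427 strain. The assay followed previously published standard procedures, with reference drugs as positive controls. Antiparasitic potency is reported as IC50.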

Leishmania infantum = assay: WHO-TDR: Leishmaniasis; assay type: functional, organism-based, Mus musculus; settings: Macrophage
Procedure, shortened: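 Whole-organism screen of a 10,000-compound diverse library from Life Chemicals, filtered for drug-likeness and reactive groups, against intracellular amastigotes of Leishmania infantum MHOM/MA(BE)/67 in murine peritoneal macrophage host cells. The assay followed previously published standard procedures, with a reference drug as positive control. Antiparasitic potency is reported as IC50.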

SMILES	% Inhibition (Onchocerca ochengi)	IC50 (Trypanosoma cruzi)	% Inhibition (Brugia malayi)	% Inhibition (Schistosoma mansoni)	IC50 (Plasmodium falciparum K1)	IC50 [1]	IC50 [2]	IC50 (Leishmania infantum)
O=C(Cc1csc(NC(=O)c2ccc[nH]c2=O)n1)Nc1ccc2c(c1)OCCO2	0%	> 12.4 µg/mL	20%	100%	> 12.4 µg/mL	> 12.4 µg/mL	> 12.4 µg/mL	> 12.4 µg/mL
CCn1ccnc1N1CCN(CC(=O)NCc2ccc(C)cc2)CC1	0%	> 12.4 µg/mL	0%	0%	> 12.4 µg/mL	> 12.4 µg/mL	> 12.4 µg/mL	0.402 µg/mL (≈ 1.18 µM)
CCOC(=O)Cn1/c(=N\C(=O)CCCS(=O)(=O)Cc2ccccc2)sc2cc(F)ccc21	100%	> 14.4 µg/mL	0%	0%	> 14.4 µg/mL	> 14.4 µg/mL	> 14.4 µg/mL	> 14.4 µg/mL
Cc1ccnc(Nc2ccc(NCCNC(=O)c3ccc(F)cc3Cl)nn2)c1	100%	> 12 µg/mL	25%	0%	5.9 µg/mL (≈ 14.7 µM)	> 12 µg/mL	4.09 µg/mL (≈ 10.2 µM)	> 12 µg/mL
CCc1ccc(C(=O)NCCNc2ccc(Nc3cccc(C)n3)nn2)cc1	100%	> 11.3 µg/mL	0%	0%	3.3 µg/mL (≈ 8.76 µM)	6.22 µg/mL (≈ 16.5 µM)	> 11.3 µg/mL	> 11.3 µg/mL
CCC(=O)Nc1ccc(S(=O)(=O)NCCc2ccc(N3CCCC3)cc2)c(C)c1	100%	5.06 µg/mL (≈ 12.2 µM)	0%	0%	> 12.5 µg/mL	> 12.5 µg/mL	6.95 µg/mL (≈ 16.7 µM)	> 12.5 µg/mL
Cn1nccc1C(=O)Nc1sc(-c2ccccc2)cc1C(N)=O	0%	6.26 µg/mL (≈ 19.2 µM)	0%	100%	> 9.79 µg/mL	8.31 µg/mL (≈ 25.4 µM)	3.17 µg/mL (≈ 9.71 µM)	3.17 µg/mL (≈ 9.71 µM)
CCCc1nnc(NC(=O)CSc2ccc(NC(=O)c3cccs3)nn2)s1	0%	> 12.6 µg/mL	0%	0%	> 12.6 µg/mL	> 12.6 µg/mL	> 12.6 µg/mL	0.408 µg/mL (≈ 0.97 µM)
O=S(=O)(NCC(c1cccs1)N1CCOCC1)c1ccc(Cl)cc1 (stereo unspecified)	100%	> 11.6 µg/mL	0%	0%	> 11.6 µg/mL	> 11.6 µg/mL	> 11.6 µg/mL	> 11.6 µg/mL
CC1CC(C)CN(S(=O)(=O)CCCOc2ccc3c(c2)OCO3)C1 (stereo unspecified)	0%	> 10.7 µg/mL	20%	100%	> 10.7 µg/mL	4.25 µg/mL (≈ 11.9 µM)	> 10.7 µg/mL	> 10.7 µg/mL
CCc1ccc(NC(=O)N2CCN(c3ccc(Nc4cc(C)ccn4)nn3)CC2)cc1	100%	> 12.5 µg/mL	50%	0%	8.24 µg/mL (≈ 19.7 µM)	> 12.5 µg/mL	> 12.5 µg/mL	> 12.5 µg/mL
O=C(Nc1ccc2c(c1)N(C(=O)C1CCCO1)CC2)c1ccco1 (stereo unspecified)	0%	> 9.79 µg/mL	0%	0%	> 9.79 µg/mL	> 9.79 µg/mL	> 9.79 µg/mL	0.317 µg/mL (≈ 0.971 µM)
CC(=O)c1sc(NC(=O)C2CCCCN2S(C)(=O)=O)nc1-c1ccccc1 (stereo unspecified)	100%	4.06 µg/mL (≈ 9.97 µM)	0%	0%	> 12.2 µg/mL	> 12.2 µg/mL	3.12 µg/mL (≈ 7.67 µM)	> 12.2 µg/mL
CCOc1ccc(-c2ccc(=O)n(CCCC(=O)Nc3ccccc3SC)n2)cc1	100%	8.92 µg/mL (≈ 21.1 µM)	0%	0%	> 12.7 µg/mL	> 12.7 µg/mL	> 12.7 µg/mL	> 12.7 µg/mL
COc1ccccc1C(=O)N1CCN(c2nccn2-c2ccccc2F)CC1	100%	> 12.5 µg/mL	0%	25%	> 12.5 µg/mL	> 12.5 µg/mL	> 12.5 µg/mL	> 12.5 µg/mL
COc1ccc(S(=O)(=O)N2CCN(c3ccc(-c4ccncc4)nn3)CC2)c(OC)c1	0%	5.69 µg/mL (≈ 12.9 µM)	33.33%	0%	2.48 µg/mL (≈ 5.62 µM)	> 13.2 µg/mL	> 13.2 µg/mL	0.429 µg/mL (≈ 0.972 µM)
CSc1ccccc1NC(=O)c1ccc(Cl)s1	100%	> 8.51 µg/mL	25%	0%	> 8.51 µg/mL	> 8.51 µg/mL	> 8.51 µg/mL	> 8.51 µg/mL
OCc1cnc(SCc2ccccc2)n1Cc1ccccc1	100%	> 9.31 µg/mL	25%	0%	9.31 µg/mL (≈ 30 µM)	> 9.31 µg/mL	> 9.31 µg/mL	> 9.31 µg/mL
COc1ccc(S(=O)(=O)N2CCN(c3ccc(Nc4ccccn4)nn3)CC2)cc1	0%	> 12.8 µg/mL	0%	16.7%	> 12.8 µg/mL	> 12.8 µg/mL	> 12.8 µg/mL	0.414 µg/mL (≈ 0.971 µM)
Cc1cc(-c2nnc(NC(=O)C3CCCCN3S(=O)(=O)c3cccs3)o2)nn1C (stereo unspecified)	100%	4.26 µg/mL (≈ 9.75 µM)	33.33%	0%	> 13.1 µg/mL	4.91 µg/mL (≈ 11.2 µM)	4.14 µg/mL (≈ 9.49 µM)	4.24 µg/mL (≈ 9.71 µM)
COc1ccc(C)cc1S(=O)(=O)NCCNc1ccc(Nc2cccc(C)n2)nn1	100%	> 12.9 µg/mL	0%	0%	3.4 µg/mL (≈ 7.95 µM)	> 12.9 µg/mL	5.42 µg/mL (≈ 12.7 µM)	> 12.9 µg/mL
O=C(CSC1=Nc2cccnc2Nc2ccccc21)Nc1ccc(OC(F)(F)F)cc1	100%	> 13.3 µg/mL	0%	0%	13.3 µg/mL (≈ 30 µM)	> 13.3 µg/mL	> 13.3 µg/mL	> 13.3 µg/mL
